Experimental data as given in publication PMC12353801 (Nature Medicine, 2025).

Legend:
[1] = Pharmacokinetics of rentosertib in blood plasma of patients with IPF; type: in vivo, human
serum proteins = test: Olink Explore 3072 proteomic profiling of patient serum; type: in vivo, human; settings: for number of serum proteins significantly changing with treatment: Benjamini–Hochberg-adjusted P value <0.1
Outline: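 Serum was sampled at baseline and weeks 2, 4, 8 and 12 and profiled on the Olink Explore 3072 panel as NPX. Dose effects were fitted per protein with a generalized linear mixed model: NPX ~ treatment + visit + treatment:visit + (1|patient). Baseline-to-week-12 change was tested by two-sided paired t-test. P values were BH-adjusted, with significance at adjusted P < 0.1.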

patients with IPF [2] = test: Phase 2a trial: treatment-emergent adverse events; type: in vivo, human; settings: for percentage of patients who have at least one treatment-emergent adverse event / AEs considered to be treatment related / AEs leading to treatment discontinuation / Any AE / Liver function: ALT increase / Liver function: AST increase / Liver function: Liver injury / SAEs considered to be treatment related / SAEs resulting in death / SAEs, grade ≥3: 12 weeks; for AEs considered to be treatment related / AEs leading to treatment discontinuation / Any AE / Liver function: ALT increase / Liver function: AST increase / Liver function: Liver injury / SAEs considered to be treatment related / SAEs resulting in death / SAEs, grade ≥3: n = 18
healthy individuals = settings: phase 0 and 1 trials; cited from earlier work
patients with IPF [3] = test: Phase 2a trial: change in forced vital capacity; type: in vivo, human
Outline: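 This was a double-blind, 1:1:1:1 randomized trial of oral 30 mg QD, 30 mg BID or 60 mg QD against placebo QD for 12 weeks on standard of care. Spirometry to 2019 ATS/ERS criteria, on central SpiroSphere devices or on unchanged local equipment, was done at baseline and week 12. Analysis used ANCOVA (treatment fixed, baseline covariate) with multiple imputation for missing week-12 data, two-sided, intent-to-treat.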

patients with IPF [4] = test: Phase 2a trial: acute exacerbations of IPF and days hospitalized; type: in vivo, human; settings: 60 mg QD
Outline: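 Acute IPF exacerbations, and days in hospital after each, were recorded from week 0 through week 12 in IPF patients. Patients received oral dosing (30 mg QD, 30 mg BID or 60 mg QD) or placebo QD alongside standard of care. Adverse events were monitored throughout treatment and for 1 week after the last dose.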

CC(C)n1cnc(-c2ccc(F)cc2)c1-c1ncc(C(=O)Nc2ccc(N3CCN(C)CC3)cc2)[nH]1 [rentosertib]
AUC0–t, arithmetic mean ([1]; 30 mg BID, week 0 (first dose)): 315 h/ng/mL
AUC0–t, arithmetic mean ([1]; 30 mg BID, week 12 (EOT)): 1,390 h ng^−1 ml^−1
time of peak plasma concentration after administration ([1]; 30 mg QD, 30 mg BID, 60 mg QD, single and multiple doses): 1 h
AUC0–t, arithmetic mean ([1]; 30 mg QD, week 0 (first dose)): 553 h/ng/mL
AUC0–t, arithmetic mean ([1]; 30 mg QD, week 12 (EOT)): 788 h/ng/mL
AUC0–t, arithmetic mean ([1]; 60 mg QD, week 0 (first dose)): 1,630 h ng^−1 ml^−1
AUC0–t, arithmetic mean ([1]; 60 mg QD, week 12 (EOT)): 3,450 h ng^−1 ml^−1
drug accumulation ([1]; by week 12): no obvious drug accumulation
steady state achieved ([1]; multiple doses): 2 week
number of significantly altered proteins from baseline to week 12 (serum proteins; 30 mg BID): 39
number of significantly altered proteins from baseline to week 12 (serum proteins; 30 mg QD): 0
number of significantly altered proteins from baseline to week 12 (serum proteins; 60 mg QD): 115
number of serum proteins significantly changing with treatment (serum proteins; week 2, linear regression): 20
number of serum proteins significantly changing with treatment (serum proteins; week 4, linear regression): 82
number of serum proteins significantly changing with treatment (serum proteins; week 12, linear regression): 192
TEAE: alanine aminotransferase (ALT) increase (patients with IPF [2]; 30 mg BID, 1 patient): 5.6%
treatment-related SAEs (patients with IPF [2]; 30 mg BID, 2/18): 11.1%
TEAE: diarrhea (patients with IPF [2]; 30 mg BID, 3 patients): 16.7%
treatment discontinued for AEs due to liver injury or dysfunction (patients with IPF [2]; 30 mg BID, 4/18): 22.2%
TEAE: hepatic function abnormal (patients with IPF [2]; 30 mg BID, 4 patients): 22.2%
TEAE: hypokalemia (patients with IPF [2]; 30 mg BID, 5 patients): 27.8%
Treatment-related AEs (patients with IPF [2]; 30 mg BID, 11/18): 61.1%
percentage of patients who have at least one treatment-emergent adverse event (patients with IPF [2]; 30 mg BID, n = 15/18): 83.3%
AEs considered to be treatment related (patients with IPF [2]; 30 mg BID): 11 (61.1) no. (%)
AEs leading to treatment discontinuation (patients with IPF [2]; 30 mg BID): 5 (27.8) no. (%)
Any AE (patients with IPF [2]; 30 mg BID): 15 (83.3) no. (%)
Liver function: ALT increase (patients with IPF [2]; 30 mg BID): 0 (0) no. (%)
Liver function: AST increase (patients with IPF [2]; 30 mg BID): 0 (0) no. (%)
Liver function: Liver injury (patients with IPF [2]; 30 mg BID): 2 (11.1) no. (%)
SAEs considered to be treatment related (patients with IPF [2]; 30 mg BID): 2 (11.1) no. (%)
SAEs resulting in death (patients with IPF [2]; 30 mg BID): 1 (5.6) no. (%)
SAEs, grade ≥3 (patients with IPF [2]; 30 mg BID): 4 (22.2) no. (%)
treatment discontinued for AEs due to liver injury or dysfunction (patients with IPF [2]; 30 mg QD, 0/18): 0%
safety and tolerability, overall (patients with IPF [2]; 30 mg QD, 30 mg BID and 60 mg QD over 12 weeks): safe and well tolerated
treatment-related SAEs (patients with IPF [2]; 30 mg QD, 1/18): 5.6%
TEAE: alanine aminotransferase (ALT) increase (patients with IPF [2]; 30 mg QD, 1 patient): 5.6%
TEAE: diarrhea (patients with IPF [2]; 30 mg QD, 2 patients): 11.1%
TEAE: hepatic function abnormal (patients with IPF [2]; 30 mg QD, 2 patients): 11.1%
TEAE: hypokalemia (patients with IPF [2]; 30 mg QD, 3 patients): 16.7%
Treatment-related AEs (patients with IPF [2]; 30 mg QD, 9/18): 50.0%
percentage of patients who have at least one treatment-emergent adverse event (patients with IPF [2]; 30 mg QD, n = 13/18): 72.2%
AEs considered to be treatment related (patients with IPF [2]; 30 mg QD): 9 (50.0) no. (%)
AEs leading to treatment discontinuation (patients with IPF [2]; 30 mg QD): 1 (5.6) no. (%)
Any AE (patients with IPF [2]; 30 mg QD): 13 (72.2) no. (%)
Liver function: ALT increase (patients with IPF [2]; 30 mg QD): 0 (0) no. (%)
Liver function: AST increase (patients with IPF [2]; 30 mg QD): 0 (0) no. (%)
Liver function: Liver injury (patients with IPF [2]; 30 mg QD): 0 (0) no. (%)
SAEs considered to be treatment related (patients with IPF [2]; 30 mg QD): 1 (5.6) no. (%)
SAEs resulting in death (patients with IPF [2]; 30 mg QD): 0 (0) no. (%)
SAEs, grade ≥3 (patients with IPF [2]; 30 mg QD): 2 (11.1) no. (%)
TEAE: alanine aminotransferase (ALT) increase (patients with IPF [2]; 60 mg QD): 33.3%
treatment-related SAEs (patients with IPF [2]; 60 mg QD, 2/18): 11.1%
treatment discontinued for AEs due to liver injury or dysfunction (patients with IPF [2]; 60 mg QD, 3/18): 17%
TEAE: diarrhea (patients with IPF [2]; 60 mg QD, 5 patients): 27.8%
percentage of patients who have at least one treatment-emergent adverse event (patients with IPF [2]; 60 mg QD, n = 15/18): 83.3%
AEs considered to be treatment related (patients with IPF [2]; 60 mg QD): 14 (77.8) no. (%)
AEs leading to treatment discontinuation (patients with IPF [2]; 60 mg QD): 4 (22.2) no. (%)
Any AE (patients with IPF [2]; 60 mg QD): 15 (83.3) no. (%)
Liver function: ALT increase (patients with IPF [2]; 60 mg QD): 1 (5.6) no. (%)
Liver function: AST increase (patients with IPF [2]; 60 mg QD): 1 (5.6) no. (%)
Liver function: Liver injury (patients with IPF [2]; 60 mg QD): 1 (5.6) no. (%)
SAEs considered to be treatment related (patients with IPF [2]; 60 mg QD): 2 (11.1) no. (%)
SAEs resulting in death (patients with IPF [2]; 60 mg QD): 0 (0) no. (%)
SAEs, grade ≥3 (patients with IPF [2]; 60 mg QD): 7 (38.9) no. (%)
Treatment-related AEs (patients with IPF [2]; 60 mg QD, 14/18): 77.8%
pharmacokinetic (PK) profile, overall (healthy individuals): favorable pharmacokinetic (PK) profile
safety and tolerability, overall (healthy individuals): safe and well tolerated
Absolute change in FVC from baseline after 12 weeks, mean (95% CI) (patients with IPF [3]; 30 mg BID): +19.7 ml
Absolute change in FVC from baseline after 12 weeks, mean (95% CI) (patients with IPF [3]; 30 mg QD): -27.0 mL
Absolute change in FVC from baseline after 12 weeks, mean (95% CI) (patients with IPF [3]; 60 mg QD): +98.4 ml
Change in FVC - No SOC: FVC change from baseline (95% CI) (patients with IPF [3]; 60 mg QD, 12 weeks, not concurrently taking SOC antifibrotic therapy): +187.8 mL
Number of days hospitalized for acute IPF exacerbations, Mean (SD) (patients with IPF [4]): 23.3 days
patients who experienced acute exacerbation of IPF (AE-IPF) (patients with IPF [4]; three patients): 16.7%
